# The source made the active and inactive calls. The rule behind the calls is not given here.
# Key:
# UACC-62 = assay: Growth inhibition of human UACC62 cells after 24 hrs by MTT assay; format: functional; settings: UACC-62, 24 h
# LOX IMVI = assay: Growth inhibition of human LOXIMVI cells after 24 hrs by MTT assay; format: functional
# MCF7 [1] = assay: Induction of apoptosis in human MCF7 cells assessed as increase of caspase 8 activation at 4 uM after 1 hr by […] method; format: functional, cell-based
# In short: (§1)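 Colorimetric caspase-8 kit on lysates of treated MCF-7 cells. The IETD-pNA substrate was incubated with cell lysate at 37 °C for 1 h, and absorbance was read at 405 nm. Untreated cells served as the control.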
# A498 = assay: Growth inhibition of human A498 cells after 24 hrs by MTT assay; format: functional; settings: A498, 24 h
# MCF7 [2] = assay: Cytotoxicity against human MCF7 cells at 2 uM after 24 hrs by MTT assay relative to control; format: functional
# In short: (§2)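 MCF-7 cells were seeded at 10,000 cells/well in DMEM with 10% fetal calf serum. They were exposed to 0.5, 1, 2 and 4 µM for 24 h. MTT reduction to formazan was read at 570 nm, with untreated controls taken as 100% viability. DMSO-treated cells served as an additional control.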
# SK-MEL-5 = assay: Growth inhibition of human SK-MEL-5 cells after 24 hrs by MTT assay; format: functional; settings: SK-MEL-5, 24 h
# K562 = assay: Growth inhibition of human K562 cells after 24 hrs by MTT assay; format: functional; settings: K562, 24 h
# CAKI-1 = assay: Growth inhibition of human Caki1 cells after 24 hrs by MTT assay; format: functional; settings: CAKI-1, 24 h
# [3] = Growth inhibition of human Hs 578T cells after 24 hrs by MTT assay; format: functional
# Nucleic Acid [4] = assay: Inhibition of Escherichia coli pBR322 DNA cleavage at 16 uM after 16 hrs by RED100-restriction endonuclease digestion assay; format: nucleic-acid assay
# In short: (§3)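 pBR322 DNA was preincubated with compound at final 2, 4, 8, 16 and 32 µM for 16 h at 37 °C. BamHI (10 U/µl) in BamHI buffer was then added for 2 h at 37 °C. Products were separated on agarose in 0.5× Tris–acetate EDTA at 80 V for 1 h and stained with ethidium bromide. Cut and uncut DNA served as controls.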
# MCF7 [5] = assay: Growth inhibition of human MCF7 cells after 24 hrs by MTT assay; format: functional; settings: MCF7, 24 h
# SW-620 = assay: Growth inhibition of human SW620 cells after 24 hrs by MTT assay; format: functional; settings: SW-620, 24 h
# U-251 = assay: Growth inhibition of human U251 cells after 24 hrs by MTT assay; format: functional; settings: U-251, 24 h
# MDA-MB-435 = assay: Growth inhibition of human MDA-MB-435 cells after 24 hrs by MTT assay; format: functional; settings: MDA-MB-435, 24 h
# Malme-3M = assay: Growth inhibition of human MALME-3M cells after 24 hrs by MTT assay; format: functional
# HOP-62 = assay: Growth inhibition of human HOP62 cells after 24 hrs by MTT assay; format: functional; settings: HOP-62, 24 h
# T47D = assay: Growth inhibition of human T47D cells after 24 hrs by MTT assay; format: functional
# COLO 205 = assay: Growth inhibition of human COLO205 cells after 24 hrs by MTT assay; format: functional; settings: COLO 205, 24 h
# NCI-H226 = assay: Growth inhibition of human NCI-H226 cells after 24 hrs by MTT assay; format: functional; settings: NCI-H226, 24 h
# EKVX = assay: Growth inhibition of human EKVX cells after 24 hrs by MTT assay; format: functional
# MCF7 [6] = assay: Cell cycle arrest in human MCF7 cells assessed as accumulation at G1 phase at 4 uM after 24 hrs using propidium iodide staining by flow cytometry; format: functional
# In short: (§4)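 MCF-7 cells were grown in DMEM with 10% fetal calf serum, penicillin and streptomycin, at 37 °C in 5% CO2. They were treated for 24 h at 2 and 4 µM, with DMSO-treated cells as controls. Cells were trypsinised, fixed in ice-cold 70% ethanol at 4 °C for 30 min, and RNaseA-treated at 37 °C for 30 min. Phases were read by flow cytometry.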
# MCF7 [7] = assay: Cell cycle arrest in human MCF7 cells assessed as accumulation at S phase at 2 uM after 24 hrs using propidium iodide staining by flow cytometry; format: functional; in short: as §4
# MCF7 [8] = assay: Cytotoxicity against human MCF7 cells at 4 uM after 24 hrs by MTT assay relative to control; format: functional, cell-based; in short: as §2
# A549 = assay: Growth inhibition of human A549 cells after 24 hrs by MTT assay; format: functional; settings: A549, 24 h
# HT-29 = assay: Growth inhibition of human HT-29 cells after 24 hrs by MTT assay; format: functional; settings: HT-29, 24 h
# MDA-MB-231 = assay: Growth inhibition of human MDA-MB-231 cells after 24 hrs by MTT assay; format: functional; settings: MDA-MB-231, 24 h
# Nucleic Acid [9] = assay: Inhibition of Escherichia coli pBR322 DNA cleavage after 16 hrs by RED100-restriction endonuclease digestion assay; format: nucleic-acid assay; in short: as §3
# MOLT-4 = assay: Growth inhibition of human MOLT4 cells after 24 hrs by MTT assay; format: functional; settings: MOLT-4, 24 h
# MCF7 [10] = assay: Cell cycle arrest in human MCF7 cells assessed as accumulation at G2/M phase at 2 uM after 24 hrs using propidium iodide staining by flow cytometry; format: functional; in short: as §4
# [11] = Growth inhibition of human […] cells after 24 hrs by MTT assay; format: functional
# MCF7 [12] = assay: Induction of apoptosis in human MCF7 cells assessed as increase of caspase 8 activation at 2 uM after 1 hr by […] method; format: functional, cell-based; in short: as §1
# HCT-15 = assay: Growth inhibition of human HCT15 cells after 24 hrs by MTT assay; format: functional; settings: HCT-15, 24 h
# SK-OV-3 = assay: Growth inhibition of human SKOV3 cells after 24 hrs by MTT assay; format: functional; settings: SK-OV-3, 24 h
compound,measurement,setting,value
COc1cc2c(cc1OCCCOc1ccc(-c3cc4ccccc4c4ccccc34)cc1)N=C[C@@H]1CCCN1C2=O,GI50,UACC-62,630 nM
same,GI50,LOX IMVI,1020 nM
same,Activity,MCF7 [1],Active
same,GI50,A498,690 nM
same,Activity,MCF7 [2],<=50%
same,GI50,SK-MEL-5,1060 nM
same,GI50,K562,270 nM
same,GI50,CAKI-1,400 nM
same,GI50,[3],1020 nM
same,inhibition,Nucleic Acid [4],100%
same,GI50,MCF7 [5],170 nM
same,GI50,SW-620,510 nM
same,GI50,U-251,910 nM
same,GI50,MDA-MB-435,240 nM
same,GI50,Malme-3M,1590 nM
same,GI50,HOP-62,1000 nM
same,GI50,T47D,80 nM
same,GI50,COLO 205,1190 nM
same,GI50,NCI-H226,1170 nM
same,GI50,EKVX,1050 nM
same,Activity,MCF7 [6],75.33%
same,Activity,MCF7 [7],17.29%
same,Activity,MCF7 [8],Active
same,GI50,A549,720 nM
same,GI50,HT-29,890 nM
same,GI50,MDA-MB-231,290 nM
same,inhibition,Nucleic Acid [9],Dose-dependent effect
same,GI50,MOLT-4,180 nM
same,Activity,MCF7 [10],10.7%
same,GI50,[11],190 nM
same,Activity,MCF7 [12],Active
same,GI50,HCT-15,1180 nM
same,GI50,SK-OV-3,1560 nM

# Source: ChEMBL document CHEMBL1165860, “Synthesis and potential cytotoxic activity of new phenanthrylphenol-pyrrolobenzodiazepines” (2010)
